Data set [1] can be described thus: Half life in C57 Black mouse liver at 10 mg/kg, po. Type of data set: ADME, organism-based. In a few lines:
(§1)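 Male C57BL/6 mice (n = 3) dosed at 10 mg/kg by IV or oral (PO) route. Dosing solutions were formulated in 10% DMSO, 10% cremaphor and 80% saline. Compound levels were measured in plasma and tissues over time, and values are given as mean ± SEM.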

Another data set deals with CYP2C19 (Homo sapiens, UniProt P33261). Put plainly: Inhibition of human CYP2C19 using fluorogenic substrate incubated for 60 mins in presence of NADPH by fluorescence assay relative to control. In kind it is ADME. To be noted: probe fluorogenic substrate. An outline of the steps: (§2)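 Baculosomes each expressing a single cDNA-derived human P450 isozyme were incubated with compound at 10 µM, a fluorogenic substrate and NADPH. Incubation was at 37 °C for at least 60 min before fluorescence was read, n = 3.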
Sequence of CYP2C19 (P33261 whole entry): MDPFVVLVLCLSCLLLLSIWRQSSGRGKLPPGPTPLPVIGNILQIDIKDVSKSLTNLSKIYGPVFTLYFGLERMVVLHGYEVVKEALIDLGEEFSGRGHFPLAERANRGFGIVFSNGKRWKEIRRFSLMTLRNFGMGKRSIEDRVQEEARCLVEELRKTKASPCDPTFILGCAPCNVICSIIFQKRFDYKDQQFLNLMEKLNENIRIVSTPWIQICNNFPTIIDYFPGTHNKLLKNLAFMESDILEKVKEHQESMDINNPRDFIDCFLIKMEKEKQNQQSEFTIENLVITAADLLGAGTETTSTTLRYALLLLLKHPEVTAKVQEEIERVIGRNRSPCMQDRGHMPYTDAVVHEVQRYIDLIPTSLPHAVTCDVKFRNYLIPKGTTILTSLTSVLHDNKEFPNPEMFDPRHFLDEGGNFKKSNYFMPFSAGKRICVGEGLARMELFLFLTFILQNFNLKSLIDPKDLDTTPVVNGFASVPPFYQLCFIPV

Data set [2] can be described thus: AUClast in C57 Black mouse liver at 10 mg/kg, iv. Set-up: time 0 - last, route intravenous, dose 10 mg/kg. In kind it is ADME, organism-based. An outline of the steps:
(§3)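 Male C57BL/6 mice were given a single 10 mg/kg dose either intravenously or orally. The oral and IV solutions were formulated in 10% DMSO, 10% cremaphor and 80% saline. Concentrations in plasma and in the tissues collected were determined after dosing, with n = 3 per route. Values are given as mean ± SEM.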

Data set [3] can be described thus: Thermodynamic solubility of compound in PBS at 1 mg/ml after 24 hrs by LC-MS/MS analysis. In kind it is physicochemical. To be noted: read-out: Therm_solubility. In a few lines:
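Compound was equilibrated at 1 mg/mL and at 0.1 mg/mL in PBS containing 5% (v/v) DMSO, for 24 h at 21 °C. Samples were centrifuged at 15,000 g for 10 min and the supernatant was quantified by LC-MS/MS, n = 3.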

Data set [4] can be described thus: AUCinfinity in C57 Black mouse muscle at 10 mg/kg, iv. In kind it is ADME, organism-based, Muscle tissue. Set-up: time infinity, route intravenous, dose 10 mg/kg. In a few lines:
as §3

Data set [5] is described as follows: AUClast in C57 Black mouse liver at 10 mg/kg, po. Type of data set: ADME, organism-based. More on the design: time 0 - last, route oral, dose 10 mg/kg. An outline of the steps:
as §3

The target in the next data set is CYP3A4 (Homo sapiens, UniProt P08684). Put plainly: Inhibition of human CYP3A4 using fluorogenic substrate incubated for 60 mins in presence of NADPH by fluorescence assay relative to control. Type of data set: ADME. To be noted: probe fluorogenic substrate. An outline of the steps: as §2
Sequence of CYP3A4 (P08684 whole entry): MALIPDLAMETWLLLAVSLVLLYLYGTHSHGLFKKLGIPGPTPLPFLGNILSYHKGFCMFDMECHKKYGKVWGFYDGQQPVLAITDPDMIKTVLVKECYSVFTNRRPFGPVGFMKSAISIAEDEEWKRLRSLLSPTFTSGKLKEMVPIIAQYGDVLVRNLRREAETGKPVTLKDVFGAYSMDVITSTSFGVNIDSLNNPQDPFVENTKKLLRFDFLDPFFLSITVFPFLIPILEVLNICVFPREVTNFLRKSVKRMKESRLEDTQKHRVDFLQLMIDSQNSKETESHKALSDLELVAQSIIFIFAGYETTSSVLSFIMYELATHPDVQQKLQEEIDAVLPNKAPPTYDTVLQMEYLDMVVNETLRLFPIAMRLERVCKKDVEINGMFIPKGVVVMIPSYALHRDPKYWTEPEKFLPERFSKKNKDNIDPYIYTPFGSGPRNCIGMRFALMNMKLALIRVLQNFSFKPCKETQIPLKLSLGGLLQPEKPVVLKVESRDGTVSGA
The nature of data set [6]: AUCinfinity in C57 Black mouse brain at 10 mg/kg, po. Type of data set: ADME, organism-based. More on the design: route oral, time infinity, dose 10 mg/kg. In a few lines: as §3
Data set [7] can be described thus: Cmax in C57 Black mouse brain at 10 mg/kg, iv. Type of data set: ADME, organism-based. More on the design: route intravenous, dose 10 mg/kg. In a few lines: as §3
Data set [8] in a line: Cmax in C57 Black mouse brain at 10 mg/kg, po. More on the design: route oral, dose 10 mg/kg. Type of data set: ADME, organism-based. An outline of the steps:
as §3

The nature of data set [9]: AUCinfinity in C57 Black mouse brain at 10 mg/kg, iv. Type of data set: ADME, organism-based. Set-up: time infinity, route intravenous, dose 10 mg/kg. An outline of the steps:
as §3

The nature of data set [10]: Intrinsic clearance in human hepatocytes at 1 uM up to 120 mins by HPLC-MS/MS analysis. Type of data set: ADME, cell-based, Hepatocyte. The following applies: 2 h.
Data set [11] in a line: Tmax in C57 Black mouse muscle at 10 mg/kg, iv. In kind it is ADME, organism-based, Muscle tissue. An outline of the steps: as §1
Data set [12] is described as follows: AUCall in C57 Black mouse liver at 10 mg/kg, iv. Type of data set: ADME, organism-based. More on the design: dose 10 mg/kg. An outline of the steps:
as §3

Data set [13] is described as follows: Half life in mouse plasma at 1 uM after 60 to 120 mins by HPLC-MS/MS analysis. In kind it is ADME, cell-free. The following applies: time 60-120 min. In a few lines:
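Buffer containing test compound at 1 µM was mixed with human or mouse blood plasma and incubated at 37 °C for 60–120 min. Parent compound remaining gave the plasma half-life and the percentage stable at 2 h.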

The nature of data set [14]: Half life in C57 Black mouse plasma at 10 mg/kg, po. In kind it is ADME, organism-based. In a few lines: as §1
Data set [15] can be described thus: Volume of distribution in C57 Black mouse muscle at 10 mg/kg, iv. Type of data set: ADME, organism-based, Muscle tissue. An outline of the steps:
as §1

Data set [16] in a line: AUCall in C57 Black mouse kidney at 10 mg/kg, iv. Type of data set: ADME, organism-based. Set-up: dose 10 mg/kg. An outline of the steps:
as §3

Data set [17] can be described thus: Cmax in C57 Black mouse spleen at 10 mg/kg, po. Set-up: route oral, dose 10 mg/kg. Type of data set: ADME, organism-based. An outline of the steps:
as §3

Structures are written as SMILES. Converted amounts (≈) assume the structure as drawn.

This note sets out measurements from ChEMBL document CHEMBL4765370, “Design, synthesis, and biological evaluation of aryl piperazines with potential as antidiabetic agents via the stimulation of glucose uptake and inhibition of NADH:ubiquinone oxidoreductase” (Eur J Med Chem, 2020).

Consider `O=C(CCCc1cccs1)N1CCN(c2ccc(C(F)(F)F)cc2)CC1`, for which the half-life in data set [1] was 60 min; in data set [14] it was 45.6 min. In addition, the inhibition at 1 h on CYP2C19 came to 75.5%; on CYP3A4, 80.2%. The AUC(0-t) in [2] turned out to be 487 ng·h/mL; in data set [5], 4050 ng·h/mL. The solubility thermodynamic at 24 h in [3] is 4 µg/mL (≈ 10.5 µM). Also, the results for the AUC(0-inf) in [4], in [6] and in data set [9] were 107 ng·h/mL, 774 ng·h/mL and 253 ng·h/mL, respectively. The Cmax in data set [7] worked out at 1030 ng/mL; in data set [8], 1430 ng/mL; in data set [17] it was 1100 ng/mL. For the same compound, the CLH in data set [10] turned out to be 346 µL/min. In addition, in data set [11], the Tmax amounted to 1.8 min. Besides, the values for the AUC in [12] and in [16] were 487 ng·h/mL and 320 ng·h/mL, respectively. In [13], this compound yielded a half-life at 1 µM of 327 min. Moreover, the Vd in data set [15] turned out to be 7.13 L/kg.
